Activity calls are given as the source filed them.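 Rule for the calls: active = IC50 at or below 10 µM; inactive = IC50 above 10 µM.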

Disintegrin and metalloproteinase domain-containing protein 10 (Homo sapiens), sequence (O14672 214-748 limits assumed): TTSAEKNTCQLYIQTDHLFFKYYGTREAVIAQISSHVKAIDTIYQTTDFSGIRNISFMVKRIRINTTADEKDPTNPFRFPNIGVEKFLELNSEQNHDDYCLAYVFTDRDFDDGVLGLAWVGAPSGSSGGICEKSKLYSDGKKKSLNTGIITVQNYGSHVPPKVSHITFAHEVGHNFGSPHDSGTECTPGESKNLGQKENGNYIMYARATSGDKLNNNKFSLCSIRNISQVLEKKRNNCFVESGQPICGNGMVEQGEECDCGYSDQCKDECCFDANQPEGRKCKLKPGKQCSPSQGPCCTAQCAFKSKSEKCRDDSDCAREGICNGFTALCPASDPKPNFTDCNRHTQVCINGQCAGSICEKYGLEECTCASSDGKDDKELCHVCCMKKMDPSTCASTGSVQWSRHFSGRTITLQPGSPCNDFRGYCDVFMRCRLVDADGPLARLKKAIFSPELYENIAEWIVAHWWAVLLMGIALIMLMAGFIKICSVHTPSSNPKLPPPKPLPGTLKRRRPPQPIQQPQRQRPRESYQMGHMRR

The assay deals with Disintegrin and metalloproteinase domain-containing protein 10 (Homo sapiens) (UniProt O14672). Kind of assay: ADAM10 protease inhibitors, potency curves – biochemical, QFRET peptide, fluorescence, ADAM10 exosite inhibitor project, late-stage follow-up (AID 743338). Conditions: recombinant ADAM10, QFRET peptide cleavage. The method, boiled down: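 evaluation = IC50 from four-parameter inhibition curve fit | test system = human ADAM10 | also added = DM2 quenched peptide substrate | dosing = 10 doses, 1:3 steps, up to 69.5 µM | times = Enzyme–compound preincubation 30 min at 25 °C, substrate reaction 3 h | benchmarks = 1 µM marimastat high, DMSO low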
The IC50 is the concentration that gives 50% inhibition. Consider `O=C(CN(Cc1cccs1)S(=O)(=O)c1ccc(S(=O)(=O)NC2CCCCC2)cc1)Nc1ccccc1`, for which the IC50 was > 69.5 µM (inactive).
The same measure for `Cc1ccc(S(=O)(=O)Nc2ccc(Cl)cc2)cc1NC(=O)c1cc2c(s1)CCCC2`: > 69.5 µM (inactive).
Consider `O=C(O)CCC(=O)c1c[nH]c2ccccc12`, for which the IC50 was > 69.5 µM (inactive).
The same measure for `COc1ccc(-c2ccc(-c3noc(-c4cccc(OC)c4)n3)c(OC)n2)cc1`: > 69.5 µM (inactive).
The same measure for `CCCCN(Cc1ccccc1)S(=O)(=O)c1cc(Br)cc2c1N(C(C)=O)C(C)C2` (stereo not drawn): > 69.5 µM (inactive); for `C=C(C)COc1ccc(-c2[nH]ncc2Oc2ccc(OC)cc2)c(O)c1`: “inactive”; for `CCOc1ccc(NC(=O)CC2SC(=O)N(c3ccccc3)C2=O)cc1` (stereo not drawn): > 69.5 µM (inactive).
The same measure for `O=C(Nc1ccc(OCC(F)(F)C(F)(F)F)c(C(F)(F)F)c1)c1ccc(F)cc1`: > 69.5 µM (inactive); for `O=S(=O)(NCC(Nc1ccc(Cl)cc1)c1ccccc1)c1ccccc1` (stereo not drawn): > 69.5 µM (inactive).
For `Cc1csc(-c2cnn(-c3ccccc3)c2NC(=O)c2ccc(C(F)(F)F)cc2)n1`, the IC50 was > 69.5 µM (inactive).
Turning to `Cc1ccc(OCC(O)Cn2c3ccccc3c3ccccc32)cc1` (stereo not drawn), the IC50 was > 69.5 µM (inactive).
The same measure for `COc1cccc(C(=O)NNC(=O)C(=O)Nc2ccc(C)c(Cl)c2)c1`: 6.5 µM; for `O=C(Nc1ccc(OCC(F)(F)C(F)F)c(C(F)(F)F)c1)c1ccc(Cl)cc1`: > 69.5 µM (inactive); for `C=C(C)COc1ccc(-c2n[nH]c(C)c2Oc2ccccc2OC)c(O)c1`: “inactive”.
The same measure for `COc1ccccc1NS(=O)(=O)c1cccc(NC(=O)Nc2ccc(Cl)cc2)c1`: > 69.5 µM (inactive).
Regarding `Oc1cc2c(cc1C(c1ccc(Cl)c(Cl)c1)N1CCCC1)OCO2` (stereo not drawn), the IC50 was 4.87 µM.
The same measure for `C=C(C)COc1ccc(-c2[nH]ncc2Oc2cccc(OC)c2)c(O)c1`: “inactive”; for `COc1ccc2nc(SCC(=O)Nc3ccc(S(=O)(=O)N4CCCC4)cc3)c(C#N)cc2c1`: > 69.5 µM (inactive); for `Cc1ccc(CC2(c3ccccc3)NC(=O)NC2=O)cc1` (stereo not drawn): > 69.5 µM (inactive).
The same measure for `O=C(Nc1ccc(OCC(F)(F)C(F)(F)F)c(C(F)(F)F)c1)c1ccc(Br)cc1`: > 69.5 µM (inactive); for `CS(=O)(=O)N(CC(=O)Nc1ccccc1Sc1ccccc1)c1cccc(Br)c1`: > 69.5 µM (inactive); for `O=C1NC(=O)C(Cc2ccc(Cl)cc2)(c2ccccc2)N1` (stereo not drawn): “inactive”.
On to `O=S(=O)(NCC(Nc1ccc(Cl)cc1)c1ccccc1)c1ccc(Cl)cc1` (stereo not drawn), for which the IC50 is > 69.5 µM (inactive).
